Measured values as given in ChEMBL document CHEMBL4699441, “Identification and Preclinical Evaluation of the Bicyclic Pyrimidine γ-Secretase Modulator BMS-932481” (ACS Med Chem Lett, 2019).

Key:
[1] = Volume of steady state distribution in Sprague-Dawley rat at 2 mg/kg, iv measured up to 24 hrs by LC-MS/MS analysis; format: ADME, organism-based; details: in vivo
In short: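 Sprague–Dawley rats; 2 mg/kg given as 5 min iv infusion in 9:1 PEG:EtOH; n = 5; volume of distribution at steady state.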

[2] = Oral bioavailability in cynomolgus monkey at 1 mg/kg dosed as nano suspension measured up to 24 hrs by LC-MS/MS analysis; format: ADME, organism-based, Macaca fascicularis; details: in vivo
In short: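 Oral dosing as a nanosuspension in Sprague–Dawley rat, male Beagle dog and male cynomolgus monkey; dogs pretreated with pentagastrin.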

[3] = Dissociation constant, pKa of compound by spectrophotometric analysis; format: physicochemical
[4] = Metabolic stability in Sprague-Dawley rat assessed as half life incubated for 24 hrs by LC-MS/MS analysis; format: ADME
[5] = Efflux ratio of permeability in human Caco2 cells; format: ADME, cell-based; details: caco-2
[6] = target: T1, UDP-glucuronosyltransferase 1A1 (Homo sapiens, UniProt P22309); test: Inhibition of human UGT1A1; format: ADME
T1 sequence (P22309 whole entry): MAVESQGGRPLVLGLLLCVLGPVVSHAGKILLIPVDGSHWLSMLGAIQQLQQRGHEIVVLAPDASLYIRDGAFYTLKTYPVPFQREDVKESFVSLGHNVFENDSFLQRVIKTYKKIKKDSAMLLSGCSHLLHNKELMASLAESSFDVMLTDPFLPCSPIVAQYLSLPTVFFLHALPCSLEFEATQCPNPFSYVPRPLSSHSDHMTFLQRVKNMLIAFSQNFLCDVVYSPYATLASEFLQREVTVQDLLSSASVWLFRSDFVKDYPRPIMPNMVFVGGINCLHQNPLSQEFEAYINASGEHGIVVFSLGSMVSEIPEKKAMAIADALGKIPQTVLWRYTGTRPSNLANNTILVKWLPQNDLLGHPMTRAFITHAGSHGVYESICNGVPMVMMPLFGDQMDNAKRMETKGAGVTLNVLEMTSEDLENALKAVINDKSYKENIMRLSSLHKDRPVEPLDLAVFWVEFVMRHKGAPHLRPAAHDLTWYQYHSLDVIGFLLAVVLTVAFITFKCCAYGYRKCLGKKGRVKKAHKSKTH

[7] = Fraction unbound in Sprague-Dawley rat plasma measured after 24 hrs by LC-MS/MS analysis; format: ADME, cell-free
[8] = target: Cytochrome P450 2C9 (Homo sapiens, UniProt P11712); test: Inhibition of CYP2C9 in human liver microsomes; format: ADME
[9] = Toxicity in Beagle dog assessed as hyperbilirubinemia at 150 mg/kg, po administered for 1 month; format: organism-based, Canis lupus familiaris; details: in vivo, 730 h, time 1 months
In short: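 One-month oral toxicity study in dogs; high dose 150 mg/kg; bilirubin assessed.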

[10] = Toxicity in rat assessed as stress at 100 mg/kg, po administered for 2 week; format: organism-based; details: in vivo, 336 h, time 2 weeks
[11] = target: T2, Cytochrome P450 1A2 (Homo sapiens, UniProt P05177); test: Inhibition of CYP1A2 in human liver microsomes; format: ADME
T2 sequence (P05177 whole entry): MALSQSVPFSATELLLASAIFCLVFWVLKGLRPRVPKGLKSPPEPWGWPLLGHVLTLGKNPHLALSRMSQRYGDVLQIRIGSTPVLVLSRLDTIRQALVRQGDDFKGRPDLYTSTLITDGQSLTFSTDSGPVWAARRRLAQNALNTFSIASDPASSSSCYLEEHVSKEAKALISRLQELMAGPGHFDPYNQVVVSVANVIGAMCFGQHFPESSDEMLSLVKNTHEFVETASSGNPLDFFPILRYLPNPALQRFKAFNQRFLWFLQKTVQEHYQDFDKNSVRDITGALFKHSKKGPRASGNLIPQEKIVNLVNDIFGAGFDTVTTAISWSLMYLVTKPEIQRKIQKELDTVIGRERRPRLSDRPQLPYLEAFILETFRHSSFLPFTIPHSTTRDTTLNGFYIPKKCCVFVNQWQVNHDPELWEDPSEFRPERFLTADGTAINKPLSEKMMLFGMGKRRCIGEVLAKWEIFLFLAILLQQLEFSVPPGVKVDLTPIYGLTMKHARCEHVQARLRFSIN

[12] = target: T3, Solute carrier organic anion transporter family member 1B1 (Homo sapiens, UniProt Q9Y6L6); test: Inhibition of OATP1B1 (unknown origin); format: ADME
T3 sequence (Q9Y6L6 whole entry): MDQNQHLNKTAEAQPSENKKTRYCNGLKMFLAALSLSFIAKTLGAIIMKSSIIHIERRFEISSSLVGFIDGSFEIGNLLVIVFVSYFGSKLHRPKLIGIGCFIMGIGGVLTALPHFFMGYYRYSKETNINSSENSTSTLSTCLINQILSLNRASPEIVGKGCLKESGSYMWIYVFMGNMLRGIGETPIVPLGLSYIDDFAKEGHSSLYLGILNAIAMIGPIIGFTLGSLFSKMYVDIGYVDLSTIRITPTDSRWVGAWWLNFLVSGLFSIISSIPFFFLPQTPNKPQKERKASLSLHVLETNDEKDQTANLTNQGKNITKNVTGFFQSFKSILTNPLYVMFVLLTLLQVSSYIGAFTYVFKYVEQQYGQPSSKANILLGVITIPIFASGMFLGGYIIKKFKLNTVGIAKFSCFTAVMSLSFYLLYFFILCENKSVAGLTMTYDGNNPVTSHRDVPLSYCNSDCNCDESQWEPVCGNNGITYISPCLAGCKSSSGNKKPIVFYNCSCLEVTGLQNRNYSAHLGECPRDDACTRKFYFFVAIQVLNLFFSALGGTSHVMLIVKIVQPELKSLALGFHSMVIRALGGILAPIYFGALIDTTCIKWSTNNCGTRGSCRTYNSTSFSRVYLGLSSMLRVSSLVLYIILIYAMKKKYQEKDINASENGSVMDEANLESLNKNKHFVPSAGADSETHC

[13] = target: T4, PXR (NR1I2) (Homo sapiens, UniProt O75469); test: Transactivation of PXR (unknown origin) assessed as CYP450 induction relative to 10 uM rifampicin; format: ADME
T4 sequence (O75469 whole entry): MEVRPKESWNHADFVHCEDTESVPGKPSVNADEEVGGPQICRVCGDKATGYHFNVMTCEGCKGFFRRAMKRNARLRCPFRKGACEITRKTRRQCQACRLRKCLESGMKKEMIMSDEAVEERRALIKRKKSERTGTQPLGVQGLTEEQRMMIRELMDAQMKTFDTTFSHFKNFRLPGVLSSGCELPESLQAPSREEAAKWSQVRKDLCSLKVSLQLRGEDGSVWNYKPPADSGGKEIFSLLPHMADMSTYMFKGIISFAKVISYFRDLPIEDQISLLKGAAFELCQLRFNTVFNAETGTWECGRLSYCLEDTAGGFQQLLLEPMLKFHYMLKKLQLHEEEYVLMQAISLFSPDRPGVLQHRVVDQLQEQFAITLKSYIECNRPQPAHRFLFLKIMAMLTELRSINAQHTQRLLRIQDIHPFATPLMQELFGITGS
In short: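 PXR in vitro transactivation assay; maximal response expressed relative to 10 μM rifampicin set as 100%.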

[14] = Toxicity in rat assessed as change in bilirubin secretion at 10 to 100 mg/kg, po administered for 2 week; format: organism-based; details: in vivo, 336 h, dose 10-100 mg/kg, time 2 weeks

Sequence of Cytochrome P450 2C9 (P11712 whole entry): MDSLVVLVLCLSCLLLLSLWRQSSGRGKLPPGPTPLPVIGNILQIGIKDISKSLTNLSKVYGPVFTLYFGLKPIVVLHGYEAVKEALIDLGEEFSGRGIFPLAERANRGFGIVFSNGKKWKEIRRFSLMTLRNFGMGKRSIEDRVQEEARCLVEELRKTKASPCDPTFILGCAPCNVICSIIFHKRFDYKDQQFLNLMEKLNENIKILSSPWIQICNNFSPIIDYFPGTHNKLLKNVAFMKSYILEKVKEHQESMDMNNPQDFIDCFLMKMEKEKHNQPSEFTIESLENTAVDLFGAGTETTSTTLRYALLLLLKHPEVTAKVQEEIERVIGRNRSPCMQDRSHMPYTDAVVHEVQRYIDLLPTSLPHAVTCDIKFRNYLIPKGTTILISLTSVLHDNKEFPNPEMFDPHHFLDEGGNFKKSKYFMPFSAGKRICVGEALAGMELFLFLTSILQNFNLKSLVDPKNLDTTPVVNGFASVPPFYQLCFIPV

## CNc1nc(Nc2ccc(-n3cnc(C)n3)c(OC)c2)nc2c1CC[C@H]2c1ccc(F)cc1
[1]
  Vdss: 2.3 L/kg
[2]
  F: 45%
[3]
  pKa: 5.9
[4]
  t1/2: 28 min
[5]
  Ratio: 0.8
[6]
  IC50: 1400 nM
[7]
  Fu: 0.7%
[8]
  IC50: 7400 nM
[9]
  Activity: Toxic
[10]
  Activity: Non-Toxic
[11]
  IC50: > 40000 nM
[12]
  IC50: 66 nM
[13]
  Emax: 36%
[14]
  Activity: Non-Toxic
